Data on 31 compounds can be found in ChEMBL document CHEMBL1130236, “Design and synthesis of imidazoline derivatives active on glucose homeostasis in a rat model of type II diabetes. 1. Synthesis and biological activities of N-benzyl-N'-(arylalkyl)-2-(4',5'-dihydro-1'H-imidazol-2'-yl)piperazines ” (1997).

Molecules are shown by their SMILES.

Assay [1] has as its system Rattus norvegicus. In words: The incremental glycemia values after glucose administration (0.5 g/kg iv), to rats treated with streptozotocin (35 mg/kg iv). It counts as functional. Summed up:
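STZ (35 mg/kg iv) male Wistar rats were selected after 2 weeks with basal glycemia 7–10 mM and […]. They received 100 µmol/kg ip once before an iv glucose load. Tail blood was taken at 0, 5, 10, 15, 20 and 30 min. The glucose increment over baseline was integrated over 30 min and normalized as (treated−untreated STZ)/(untreated STZ−nondiabetic control)×100.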

Assay [2] relates to Rattus norvegicus. Put plainly: The glycemia values 30 minutes after glucose administration to streptozotocin rats. The assay is classed as functional. Summed up:
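Male Wistar rats (3-month, ~250 g) made diabetic with streptozotocin 35 mg/kg iv in citrate buffer; used 2 weeks later if basal glycemia was 7–10 mM. Single ip dose of 100 µmol/kg (hydrochloride salt), then iv glucose 0.5 g/kg under pentobarbital. Plasma glucose was read by analyzer at 30 min and expressed as % variation versus untreated STZ rats.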

Assay [3] has as its system Rattus norvegicus. In words: The rate of glucose disappearance between 5 and 30 minutes after glucose administration. It counts as functional, organism-based. Summed up:
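In the intravenous glucose tolerance test (0.5 g/kg, saphenous vein, pentobarbital anesthesia), STZ-diabetic male Wistar rats had received a single 100 µmol/kg ip dose beforehand. Plasma glucose was sampled from the tail at 5–30 min. The glucose disappearance rate K was computed over 5–30 min and expressed as % variation versus untreated STZ rats.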

The test system of assay [4] is Rattus norvegicus. In words: The incremental plasma insulin values over 30 minutes after glucose administration. The assay is classed as functional. In short, it runs like this:
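Moderately diabetic STZ Wistar rats were given 100 µmol/kg ip once, then 0.5 g/kg iv glucose under pentobarbital. Tail-vein plasma from 0–30 min was stored at −20 °C, and insulin was measured by radioimmunoassay (lower limit 19.5 pmol/L). The incremental insulin over baseline was integrated over 30 min and expressed as % variation versus untreated STZ rats.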

In the case of `CC(C)N1CCN(Cc2ccccc2Cl)C(C2=NCCN2)C1` (stereo not drawn), the “Delta G” value in the assay with Rattus norvegicus [1] stood at 84%. Moreover, the G30 in the assay with Rattus norvegicus [2] amounted to 83%. The same compound yielded a K with Rattus norvegicus [3] of 44%.

`CC(C)CN1CCN(Cc2ccc(Cl)cc2Cl)C(C2=NCCN2)C1` (stereo not drawn): the “Delta G” value in the assay with Rattus norvegicus [1] turned out to be 110%. The G30 with Rattus norvegicus [2] is on record as 95%. The K in the assay with Rattus norvegicus [3] is 119%. The “Delta I” value in the assay with Rattus norvegicus [4] is reported as 623%.

Regarding `CN1CCN(Cc2ccccc2C(F)(F)F)C(C2=NCCN2)C1` (stereo not drawn), the “Delta G” value in the assay on Rattus norvegicus [1] is recorded as 94%. Moreover, the G30 with Rattus norvegicus [2] is 64%. This compound also returned a K in the assay with Rattus norvegicus [3] of 63%.

For `CC(C)N1CCN(Cc2ccccc2Cl)CC1C1=NCCN1` (stereo not drawn), in the assay on Rattus norvegicus [1], the “Delta G” value is recorded as 112%. Further, the G30 in the assay on Rattus norvegicus [2] was 96%. Moreover, the K with Rattus norvegicus [3] came out at 95%.

With `CN1CCN(Cc2cc(Cl)cc(Cl)c2)C(C2=NCCN2)C1` (stereo not drawn), in the assay on Rattus norvegicus [1], the “Delta G” value is 0%. This compound yielded a G30 with Rattus norvegicus [2] of 70%. This compound also gave a K in the assay with Rattus norvegicus [3] of 117%.

In the case of `CN1CCN(Cc2ccc(Cl)c(Cl)c2)C(C2=NCCN2)C1` (stereo not drawn), the “Delta G” value in the assay on Rattus norvegicus [1] was 36%. This compound also showed a G30 in the assay on Rattus norvegicus [2] of 47%. The compound further yielded a K in the assay with Rattus norvegicus [3] of 42%.

Turning to `COc1cccc(CN2CCN(C)CC2C2=NCCN2)c1` (stereo not drawn), in the assay on Rattus norvegicus [1], the “Delta G” value came out at 23%. The compound also displayed a G30 in the assay on Rattus norvegicus [2] of 68%. Besides, in the assay with Rattus norvegicus [3], the K was 57%. In the assay on Rattus norvegicus [4], the “Delta I” value was 88%.

With `Clc1ccccc1CN1CCNCC1C1=NCCN1` (stereo not drawn), in the assay on Rattus norvegicus [1], the “Delta G” value came out at 0%. In the assay with Rattus norvegicus [2], this compound yielded a G30 of 0%. This compound also registered a K in the assay with Rattus norvegicus [3] of 11%.

Consider `c1ccc(C(CC2=NCCN2)c2ccccn2)cc1` (stereo not drawn) [MIDAGLIZOLE], for which the “Delta G” value in the assay on Rattus norvegicus [1] was 32%. For the same compound, in the assay with Rattus norvegicus [2], the G30 is recorded as 121%.

On to `c1ccc(CN2CCN(Cc3ccccc3)C(C3=NCCN3)C2)cc1` (stereo not drawn), for which the “Delta G” value in the assay on Rattus norvegicus [1] is 0%. The same compound yielded a G30 in the assay with Rattus norvegicus [2] of 33%. For the same compound, the K in the assay on Rattus norvegicus [3] was 43%.

Take `CN1CCN(Cc2ccc(Cl)cc2Cl)CC1C1=NCCN1` (stereo not drawn): in the assay with Rattus norvegicus [1], the “Delta G” value amounted to 34%. The compound also showed a G30 with Rattus norvegicus [2] of 102%. Also, the K in the assay on Rattus norvegicus [3] was found to be 152%.

Regarding `Clc1ccccc1CN1CCN(Cc2ccccc2Cl)C(C2=NCCN2)C1` (stereo not drawn), the “Delta G” value with Rattus norvegicus [1] came out at 0%. This compound also gave a G30 in the assay on Rattus norvegicus [2] of 0%. This compound also yielded a K in the assay with Rattus norvegicus [3] of 36%.

Regarding `CN1CCN(Cc2ccccc2Cl)C(C2=NCCN2)C1` (stereo not drawn), the “Delta G” value in the assay on Rattus norvegicus [1] was found to be 81%. In the assay with Rattus norvegicus [2], this compound yielded a G30 of 103%. In the assay on Rattus norvegicus [3], this compound had a K of 98%. The “Delta I” value in the assay on Rattus norvegicus [4] was found to be 109%.

`CCN1CCN(Cc2ccccc2Cl)C(C2=NCCN2)C1` (stereo not drawn): in the assay on Rattus norvegicus [1], the “Delta G” value was 108%. The compound further registered a G30 in the assay on Rattus norvegicus [2] of 38%. In the assay on Rattus norvegicus [3], this compound returned a K of 34%.

For the compound `CN1CCN(Cc2cccc(Cl)c2Cl)C(C2=NCCN2)C1` (stereo not drawn), in the assay with Rattus norvegicus [1], the “Delta G” value was found to be 0%. The G30 in the assay on Rattus norvegicus [2] stood at 36%. The same compound registered a K in the assay with Rattus norvegicus [3] of 53%.

For `CN1CCN(Cc2ccccc2)C(C2=NCCN2)C1` (stereo not drawn), the “Delta G” value in the assay on Rattus norvegicus [1] came to 0%. The compound also returned a G30 in the assay with Rattus norvegicus [2] of 23%. The compound also gave a K in the assay with Rattus norvegicus [3] of 67%. In addition, in the assay on Rattus norvegicus [4], the “Delta I” value is listed as 16%.

In the case of `CCN1CCN(Cc2ccccc2Cl)CC1C1=NCCN1` (stereo not drawn), in the assay on Rattus norvegicus [1], the “Delta G” value was found to be 70%. The compound also yielded a G30 in the assay on Rattus norvegicus [2] of 50%. The compound also had a K in the assay with Rattus norvegicus [3] of 106%.

On to `CN1CCN(Cc2ccc(Cl)cc2)C(C2=NCCN2)C1` (stereo not drawn), for which the “Delta G” value with Rattus norvegicus [1] is reported as 0%. Also, the G30 with Rattus norvegicus [2] is 68%. The K in the assay with Rattus norvegicus [3] is 110%.

For `c1ccc2c(c1)OCC(C1=NCCN1)O2` (stereo not drawn) [IDAZOXAN], the “Delta G” value in the assay on Rattus norvegicus [1] was found to be 8%. The compound also gave a G30 in the assay on Rattus norvegicus [2] of 48%. For the same compound, in the assay on Rattus norvegicus [3], the K came out at 79%.

On to `CCCN1CCN(Cc2ccccc2Cl)C(C2=NCCN2)C1` (stereo not drawn), for which, in the assay on Rattus norvegicus [1], the “Delta G” value stood at 0%. The compound further had a G30 in the assay with Rattus norvegicus [2] of 17%. Also, the K in the assay on Rattus norvegicus [3] came to 37%. In addition, in the assay on Rattus norvegicus [4], the “Delta I” value is 25%.

On to `COc1ccccc1CN1CCN(C)CC1C1=NCCN1` (stereo not drawn), for which, in the assay on Rattus norvegicus [1], the “Delta G” value is recorded as 47%. This compound also came in with a G30 with Rattus norvegicus [2] of 56%. This compound returned a K in the assay on Rattus norvegicus [3] of 39%.

`COc1cccc(CN2CCN(C)CC2C2=NCCN2)c1OC` (stereo not drawn): the “Delta G” value with Rattus norvegicus [1] was found to be 0%. Also, in the assay with Rattus norvegicus [2], the G30 is on record as 58%. The K with Rattus norvegicus [3] is 55%. Also, the “Delta I” value in the assay on Rattus norvegicus [4] worked out at 60%.

For the compound `CN1CCN(Cc2c(Cl)cccc2Cl)C(C2=NCCN2)C1` (stereo not drawn), the “Delta G” value in the assay on Rattus norvegicus [1] is 103%. Further, the G30 in the assay on Rattus norvegicus [2] was determined as 59%. Further, the K in the assay on Rattus norvegicus [3] is 107%.

Take `CCCN1CCN(Cc2ccc(Cl)cc2Cl)C(C2=NCCN2)C1` (stereo not drawn): the “Delta G” value with Rattus norvegicus [1] was 24%. Also, in the assay with Rattus norvegicus [2], the G30 was 80%. Also, the K in the assay with Rattus norvegicus [3] was 104%.

As to `CN1CCN(Cc2ccccc2Cl)CC1C1=NCCN1` (stereo not drawn), the “Delta G” value in the assay with Rattus norvegicus [1] is reported as 93%. In addition, in the assay with Rattus norvegicus [2], the G30 is 97%. In addition, the K with Rattus norvegicus [3] was 148%.

In the case of `CN1CCN(Cc2ccc(F)cc2F)C(C2=NCCN2)C1` (stereo not drawn), the “Delta G” value with Rattus norvegicus [1] is 102%. In the assay on Rattus norvegicus [2], this compound registered a G30 of 106%. Further, the K with Rattus norvegicus [3] worked out at 97%.

Turning to `CN1CCN(Cc2ccc(Cl)cc2Cl)C(C2=NCCN2)C1` (stereo not drawn), the “Delta G” value in the assay with Rattus norvegicus [1] is reported as 105%. Also, the G30 in the assay with Rattus norvegicus [2] was 112%. The “Delta I” value in the assay on Rattus norvegicus [4] is 221%.

Turning to `Clc1ccc(CN2CCN(Cc3ccc(Cl)cc3Cl)C(C3=NCCN3)C2)c(Cl)c1` (stereo not drawn), in the assay with Rattus norvegicus [1], the “Delta G” value came out at 0%. Moreover, the G30 in the assay on Rattus norvegicus [2] is recorded as 18%. The compound also returned a K in the assay on Rattus norvegicus [3] of 22%.

Turning to `CN1CCN(Cc2ccccc2F)C(C2=NCCN2)C1` (stereo not drawn), the “Delta G” value in the assay with Rattus norvegicus [1] was found to be 72%. Besides, in the assay on Rattus norvegicus [2], the G30 is reported as 52%. This compound returned a K in the assay with Rattus norvegicus [3] of 108%.

On to `CN1CCN(Cc2cccc(Cl)c2)C(C2=NCCN2)C1` (stereo not drawn), for which the “Delta G” value in the assay with Rattus norvegicus [1] was determined as 0%. In the assay on Rattus norvegicus [2], this compound returned a G30 of 23%. The K with Rattus norvegicus [3] is 39%.

`Cc1ccccc1CN1CCN(C)CC1C1=NCCN1` (stereo not drawn): in the assay on Rattus norvegicus [1], the “Delta G” value is 24%. In the assay with Rattus norvegicus [2], this compound displayed a G30 of 48%. Moreover, the K in the assay on Rattus norvegicus [3] came to 81%.
